# Published values of several laboratories.
# Compare with care: the assays were run in different laboratories.
# YES1: Tyrosine-protein kinase Yes (YES1, Homo sapiens, UniProt P07947)
SMILES,target,observed,mode,method,tested at,measurement,result
CC(=O)c1c(NS(C)(=O)=O)c2cc(-c3ccc(Cl)cc3)c(-c3ccc(Cl)cc3Cl)nc2n(C)c1=O,YES1,cell-free assay,,competition with immobilised ligand,1 µM,remaining binding,96%
O=C1Nc2ccc(Cl)cc2C1=Cc1cc(Cl)c(O)c(Cl)c1,YES1,cell-free assay,,,0.5 µM,remaining signal,78.3%
O=C(O)[C@H]1[C@H](Cn2nnc3ccccc3c2=O)CC[C@@H]1C(=O)c1ccc(OCCC2CCOCC2)cc1,YES1,cell-free assay,,competition with immobilised ligand,1 µM,remaining binding,100%
Nc1nc(Nc2ccccc2)sc1C(=O)c1c(F)cccc1F,YES1,enzyme activity,inhibitor,,10 µM,remaining activity,26%
CN1CC(Oc2cnc(C#N)cc2-c2ccn3nc(NC(=O)C4CC4)cc3c2)C1,YES1,enzyme activity,inhibitor,,1 µM,inhibition,86%
COc1cc(Nc2cnc(C#N)c(O[C@H](C)CN(C)C)n2)ncc1-c1cnn(C)c1,YES1,enzyme activity,inhibitor,radiometric,1 µM,remaining activity,93%
CCN(CC)c1ccc(C2=NNC(=O)CC2C)cc1[N+](=O)[O-] (stereo not drawn),YES1,enzyme activity,inhibitor,,10 µM,remaining activity,105%
O=c1cc(-c2cccc3c2Sc2ccccc2S3)oc(N2CCOCC2)c1,YES1,enzyme activity,inhibitor,,0.5 µM,remaining activity,89.4%
COc1cc2ncnc(Nc3ccc(Oc4ccccc4)c(C)c3C)c2cc1OC,YES1,enzyme activity,inhibitor,,1 µM,inhibition,88%
O=C(Nc1cnn(-c2csc(C(=O)NC3COC3)c2)c1)Nc1ccccc1Cl,YES1,enzyme activity,inhibitor,,5 µM,remaining activity,96.5%
CN(c1ncccc1CNc1nc(Nc2ccc3c(c2)CC(=O)N3)ncc1C(F)(F)F)S(C)(=O)=O,YES1,enzyme activity,inhibitor,,1 µM,inhibition,51.6%
COCCOc1nc(-c2ccc(Cl)nc2)nc2c1CN(C(=O)c1ncn3ccccc13)CC2,YES1,cell-free assay,,competition with immobilised ligand,0.1 µM,remaining binding,100%
FC(F)(F)Oc1cccc(-c2cnc3ccc(-c4ccncc4)nn23)c1,YES1,enzyme activity,inhibitor,radiometric,1 µM,activity vs control,82%
Oc1cccc(-c2nc(N3CCOCC3)c3oc4ncccc4c3n2)c1,YES1,enzyme activity,inhibitor,,10 µM,remaining activity,92%
CCC(=O)N[C@H]1CC[C@@H](C(=O)N(C)c2ccc(-c3nc4ccccc4o3)cc2)C1,YES1,cell-free assay,,competition with immobilised ligand,1 µM,remaining binding,82%
COc1cc2nccc(Oc3ccc(NC(=O)c4c5n(n(-c6ccc(F)cc6)c4=O)CCCC5)cc3)c2cc1OC,YES1,enzyme activity,inhibitor,,0.1 µM,inhibition,1%
CC(C)(C)c1nc(-c2cccc(NS(=O)(=O)c3c(F)cccc3F)c2F)c(-c2ccnc(N)n2)s1,YES1,enzyme activity,inhibitor,radiometric,1 µM,remaining activity,105%
CC/C(=N\NC(=O)NCc1cccc(O)c1)c1ccc(O)c(C)c1O,"Tyrosine-protein kinase Yes (YES1, Homo sapiens, UniProt P07947, T348I)",enzyme activity,inhibitor,,0.1 µM,inhibition,6.2%
CC(C)(O)[C@H]1CC[C@H](Nc2ccc3ncc(-c4cccc(C(F)(F)F)c4)n3n2)CC1,YES1,enzyme activity,inhibitor,,1 µM,remaining activity,18.1%
CS(=O)(=O)N1CCCC(NC(=O)[C@H](CCC2CCCCC2)NC(=O)c2ccc(CNC(=O)c3cnc4ccccn34)cc2)C1 (stereo partly drawn),YES1,cell-free assay,,competition with immobilised ligand,0.1 µM,remaining binding,88%
CNC(=O)c1cc(Oc2ccc(NC(=O)Nc3ccc(Cl)c(C(F)(F)F)c3)cc2)ccn1,YES1,cell-free assay,,,0.5 µM,remaining signal,82.8%
Nc1ncnc2occ(-c3ccc(NC(=O)Nc4cc(C(F)(F)F)ccc4F)cc3)c12,YES1,cell-free assay,,,20 µM,remaining signal,2.9%
CCOc1cc(-c2nncn2C)ccc1Nc1ncc2cc(C)nc(NCC(C)(C)C)c2n1,YES1,enzyme activity,inhibitor,FRET,1 µM,inhibition,22%
C[C@@H]1CN(c2cc(-c3n[nH]c4ccc(OC5(C)CC5)cc34)ncn2)C[C@H](C)O1,YES1,cell-free assay,,competition with immobilised ligand,0.1 µM,remaining binding,80%
Cc1cc(NC(=O)c2cccc3cc(-c4cccc5[nH]nc(N)c45)ccc23)ccc1F,YES1,enzyme activity,inhibitor,,0.1 µM,activity vs control,108%
CN(C)C(=O)Cn1cc(-c2nc(C3(c4ccc(-c5cnc(N)nc5)cc4)CC3)no2)cn1,YES1,cell-free assay,,competition with immobilised ligand,1 µM,remaining binding,87%
FC(F)c1nc2ccccc2n1-c1nc(N2CCOCC2)nc(N2CCOCC2)n1,YES1,enzyme activity,inhibitor,,10 µM,remaining activity,72%
O=C(N1CCS(=O)(=O)CC1)N1C[C@H](c2ccc(OC(F)(F)F)cc2)C[C@H](c2nc(C3CC3)no2)C1,YES1,cell-free assay,,competition with immobilised ligand,1 µM,remaining binding,96%
Cc1sc(C(=O)NC2COC2)cc1-n1cc(NC(=O)Nc2c(F)cccc2Cl)cn1,YES1,enzyme activity,inhibitor,,10 µM,remaining activity,81.4%
c1ccc(CNc2nc(N3CCOc4ccccc43)nc3c2CCCC3)cc1,YES1,target engagement in cells,inhibitor,chemoproteomics,20 mM,inhibition,-4.3%
